Results on 9 compounds are retold here after ChEMBL document CHEMBL1123629, “Resolution, absolute configuration, and cholinergic enantioselectivity of (-)- and (+)-c-2-methyl-r-5-[(dimethylamino)methyl]-1,3-oxathiolane t-3-oxide methiodide and related sulfones” (1987).

Test [1] is described as follows: Nicotinic activity on frog rectus abdominis. It is filed as functional, Rectus abdominis muscle.
The nature of test [2]: Eudismic ratio was determined in frog rectus abdominis. It is filed as functional, Rectus abdominis muscle.
Test [3] in a line: Eudismic ratio was determined in guinea pig ileum. Format: functional.
Test [4] can be described thus: Equipotent molar ratio(EPMR) between the ED50 of compound and ED50 of carbachol calculated on frog rectus abdominis. Format: functional, Rectus abdominis muscle. The method, boiled down: (§1)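 ED50 for test agonist and for carbachol (reference) were obtained by regressing the angular transform of fractional contractile effect against log agonist concentration. Potency is expressed as the equipotent molar ratio, ED50 test/ED50 carbachol. Values below 1 indicate greater potency than carbachol.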

Test [5] in a line: Equipotent molar ratio(EPMR) between the ED50 of compound and ED50 of carbachol calculated on guinea pig ileum. Format: functional. The essentials: as §1
A short description of test [6]: Muscarinic selectivity is reported as the ED50 ratio (ED50 Nicotinic / ED50 Muscarinic). It is filed as functional. The essentials:
(§2)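 Selectivity is computed from nicotinic (frog rectus abdominis) and muscarinic (guinea pig ileum) data as ED50(N)/ED50(M) and as EPMR(N)/EPMR(M). Each ED50 comes from regressing the angular transform of fractional effect on log agonist concentration, with carbachol as the reference.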

Test [7] is described as follows: Muscarinic selectivity is reported as the EPMR ratio (EPMR Nicotinic/ EPMR Muscarinic). Format: functional. The method, boiled down:
as §2

The species entered for a further test is Cavia porcellus. Description: Muscarinic activity on guinea pig ileum. Format: functional.

SMILES strings stand for the structures.

Consider `C[C@H]1O[C@@H](C[N+](C)(C)C)CS1(=O)=O.[I-]`, for which the ED50 in test [1] is 0.033 nM. For the same compound, the Eudismic ratio in test [2] is given as 12; in test [3] it was 1. The EPMR was 6.5 in test [4] and 170 in test [5]. Besides, the Selectivity in test [6] is 2.1; in test [7], 0.04.
`C[C@@H]1O[C@H](C[N+](C)(C)C)CS1(=O)=O.[I-]` gave an ED50 in the test filed under Cavia porcellus of 0.000158 nM. Moreover, the EPMR is listed as 76 in test [4] and 168 in test [5].
Turning to `C[C@@H]1O[C@H](C[N+](C)(C)C)CS1(=O)=O`, the Selectivity in test [6] worked out at 24; in test [7] it was 0.5.
Turning to `C[C@H]1O[C@@H](C[N+](C)(C)C)C[S+]1[O-].[I-]` (mixture of isomers), the values for the ED50 (in test [1]; in the test listed under Cavia porcellus) were 2300 nM and 12.2 nM, respectively. Also, the results for the EPMR in test [4] and in test [5] were 45 and 1.3, respectively.
The corresponding values for `C[C@H]1O[C@H](C[N+](C)(C)C)C[S+]1[O-].[I-]` (mixture of isomers) are 2100 nM, 19.6 nM, 41 and 209.
For `C[C@@H]1O[C@H](C[N+](C)(C)C)CS1(=O)=O.[I-]` (racemic), the ED50 in the test listed under Cavia porcellus was 0.000264 nM. Moreover, the EPMR is given as 15 in test [4] and 281 in test [5].
On to `C[C@@H]1O[C@H](C[N+](C)(C)C)CS1(=O)=O` (racemic), for which the Selectivity turned out to be 3 in test [6] and 0.05 in test [7].
Consider `C[C@@H]1O[C@H](C[N+](C)(C)C)C[C@H]1O` (racemic) [MUSCARINE], for which the ED50 in test [1] was above 500; in the test filed under Cavia porcellus, 79.4 nM. Moreover, the values for the EPMR in test [4] and in test [5] were above 95 and 0.8, respectively.
Take `C[N+](C)(C)CCOC(N)=O.[Cl-]` [CARBACHOL]: the ED50 stood at 5100 nM in test [1] and 94 nM in the test filed under Cavia porcellus. In addition, the EPMR in test [4] and in test [5] was 1 in each case.
